The source of these data is ChEMBL document CHEMBL1148035, “Isolation of bioactive and other oxoaporphine alkaloids from two annonaceous plants, Xylopia aethiopica and Miliusa cf. banacea” (J Nat Prod, 1994).

A value given as a limit tells only on which side of the number the result lay.

Test [1] deals with Saccharomyces cerevisiae. In words: DNA damaging activity against rad 52 DNA repair gene deficient Saccharomyces cerevisiae mutant assessed as drug level required to produce 12 mm zone of inhibition after 48 hrs. It is filed as functional. In a few lines:
(§1)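 Yeast agar-well diffusion assay: test material in a 100 μl well, incubated 48 h at 37°. IC12 is the concentration in μg/ml giving a 12 mm diameter zone of inhibition around the well. Reported values are averages of 2 or 3 determinations.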

The subject of test [2] is Saccharomyces cerevisiae. In words: DNA damaging activity against rad 52 DNA repair gene/topoisomerase 1 deficient Saccharomyces cerevisiae mutant assessed as drug level required to produce 12 mm zone of inhibition well after 48 hrs. It is filed as functional. A digest of the protocol:
as §1

The target in test [3] is DNA topoisomerase 2-alpha (Homo sapiens, UniProt P11388). In words: Inhibition of DNA topoisomerase 2 assessed as bacteriophage P4 DNA unknotting after 30 mins.
In test [4] the test system is Saccharomyces cerevisiae. Briefly: DNA damaging activity against rad 6 DNA repair gene deficient Saccharomyces cerevisiae mutant assessed as drug level required to produce 12 mm zone of inhibition well after 48 hrs. Type of test: functional. A digest of the protocol:
as §1

Test [5] has as its system Saccharomyces cerevisiae. In words: DNA damaging activity against wild type Saccharomyces cerevisiae expressing rad DNA repair gene assessed as drug level required to produce 12 mm zone of inhibition after 48 hrs. Type of test: functional. A digest of the protocol: as §1
The test system of test [6] is Saccharomyces cerevisiae. Briefly: Antifungal activity against rad 6 DNA repair gene deficient Saccharomyces cerevisiae mutant at 500 ug/ml. Type of test: functional. To be noted: read-out: IZ. In a few lines: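 Yeast well-diffusion assay against the rad 6 DNA-repair-deficient Saccharomyces cerevisiae strain. Sample is applied at the stated concentration (μg/ml) to a 100 μl well. Plates are incubated 48 h at 37°. Read-out is the diameter of the zone of inhibition, in mm.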

Chain of DNA topoisomerase 2-alpha (P11388 whole entry): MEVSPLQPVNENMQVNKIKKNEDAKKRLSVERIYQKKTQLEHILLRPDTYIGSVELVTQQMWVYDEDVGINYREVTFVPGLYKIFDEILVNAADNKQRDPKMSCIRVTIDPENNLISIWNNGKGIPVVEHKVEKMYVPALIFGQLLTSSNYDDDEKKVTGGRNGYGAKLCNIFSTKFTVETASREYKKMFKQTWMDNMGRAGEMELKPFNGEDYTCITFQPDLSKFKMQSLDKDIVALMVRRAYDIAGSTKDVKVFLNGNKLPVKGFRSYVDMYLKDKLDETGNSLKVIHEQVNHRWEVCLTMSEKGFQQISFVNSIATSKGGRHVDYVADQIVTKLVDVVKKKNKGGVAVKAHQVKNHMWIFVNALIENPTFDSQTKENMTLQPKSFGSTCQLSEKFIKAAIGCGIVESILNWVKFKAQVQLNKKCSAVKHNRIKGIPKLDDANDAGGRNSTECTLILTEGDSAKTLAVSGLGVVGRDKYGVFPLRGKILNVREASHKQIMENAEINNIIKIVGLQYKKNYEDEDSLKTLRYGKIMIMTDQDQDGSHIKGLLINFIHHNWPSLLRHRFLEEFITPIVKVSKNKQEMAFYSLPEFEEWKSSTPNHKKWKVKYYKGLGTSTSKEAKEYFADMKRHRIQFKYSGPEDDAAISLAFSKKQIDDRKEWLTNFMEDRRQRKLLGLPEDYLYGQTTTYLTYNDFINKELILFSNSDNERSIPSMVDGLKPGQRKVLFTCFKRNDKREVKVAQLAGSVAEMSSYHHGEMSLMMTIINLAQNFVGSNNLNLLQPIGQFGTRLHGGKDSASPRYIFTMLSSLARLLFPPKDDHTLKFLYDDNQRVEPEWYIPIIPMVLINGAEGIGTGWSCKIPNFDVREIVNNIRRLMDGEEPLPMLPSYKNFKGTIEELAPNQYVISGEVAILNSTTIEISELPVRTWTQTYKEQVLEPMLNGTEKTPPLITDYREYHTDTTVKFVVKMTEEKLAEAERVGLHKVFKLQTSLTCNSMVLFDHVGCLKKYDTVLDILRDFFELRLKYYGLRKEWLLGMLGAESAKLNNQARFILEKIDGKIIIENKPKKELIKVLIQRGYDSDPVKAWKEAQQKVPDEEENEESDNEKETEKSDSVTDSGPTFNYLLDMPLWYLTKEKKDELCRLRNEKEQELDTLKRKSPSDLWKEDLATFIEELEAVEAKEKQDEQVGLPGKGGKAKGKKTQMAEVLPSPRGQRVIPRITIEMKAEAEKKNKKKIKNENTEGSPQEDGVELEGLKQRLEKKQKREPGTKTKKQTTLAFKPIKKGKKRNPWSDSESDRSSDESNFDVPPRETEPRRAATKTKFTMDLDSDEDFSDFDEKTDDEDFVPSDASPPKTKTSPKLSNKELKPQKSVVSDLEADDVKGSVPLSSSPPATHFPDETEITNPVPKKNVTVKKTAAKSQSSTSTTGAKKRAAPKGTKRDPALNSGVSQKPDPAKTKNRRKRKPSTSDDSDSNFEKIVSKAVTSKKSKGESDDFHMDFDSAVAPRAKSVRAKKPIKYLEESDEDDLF

What is called IC50 is the concentration that inhibits the measured activity by half. Turning to `COc1ccc2c(c1)-c1c3c(cc4ccnc(c14)C2=O)OCO3`, the Activity in test [1] was found to be 214 µg/mL; in test [2] it was 113 µg/mL. Further, in test [3], the IC50 was 81.9 µM.

In the case of `O=C1c2ccc(O)cc2-c2c3c(cc4ccnc1c24)OCO3`, the Activity in test [1] amounted to 295 µg/mL; in test [2], 72 µg/mL. For the same compound, in test [3], the IC50 was 42.9 µM.

`CC[C@@]1(O)C(=O)OCc2c1cc1n(c2=O)Cc2cc3ccccc3nc2-1` [CAMPTOTHECIN]: the results for the Activity in test [1], in test [2] and in test [4] were 0.6 µg/mL, greater than 20 µg/mL and 8.7 µg/mL, respectively.

As to `COc1c(OC)c2c3c(nccc3c1OC)C(=O)c1ccccc1-2` [HOMOMOSCHATOLINE], the Activity in test [1], in test [2] and in test [4] was greater than 500 µg/mL throughout.

On to `O=C1c2ccccc2-c2c3c(cc4ccnc1c24)OCO3` [LIRIODENINE], for which the Activity was 16.7 µg/mL in test [1] and 500 µg/mL in test [5]. In test [6], the zone of inhibition at 500 µg/mL turned out to be 15 mm.

On to `COc1cc2ccnc3c2c(c1OC)-c1ccccc1C3=O` [LYSICAMINE], for which the Activity was 300 µg/mL in test [1], 390 µg/mL in test [2] and greater than 500 µg/mL in test [4].

Regarding `COc1cc2c(cc1OC)-c1c(OC)c(OC)cc3ccnc(c13)C2=O` [OXOGLAUCINE], the Activity in test [1], in test [2], in test [4] and in test [5] was greater than 500 µg/mL in each case.

Take `COc1c(OC)c2c3c(nccc3c1OC)C(=O)c1cc3c(cc1-2)OCO3` [OXOPHOEBINE]: the Activity in test [1] was 6.4 µg/mL; in test [2], 2.6 µg/mL; in test [4] it was 4.7 µg/mL; in test [5] it was greater than 500 µg/mL.

In the case of `COC1=C(N)C(=O)c2nc(-c3nc(C(=O)O)c(C)c(-c4ccc(OC)c(OC)c4O)c3N)ccc2C1=O` [STREPTONIGRIN], the Activity in test [1] is 0.4 µg/mL; in test [2], less than 0.4 µg/mL; in test [4], 2.4 µg/mL.
